The target in experiment [1] is T1, Tyrosine-protein kinase BTK (Homo sapiens, UniProt Q06187). In words: Inhibition of recombinant human N-terminal His-tagged BTK expressed in baculovirus infected in Sf9 cells assessed as inhibitory constant incubated for 1 hr by TR-FRET assay. A digest of the protocol:
(§1)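 Proteros reporter displacement assay. BTK is preincubated with a Cy5-labelled ATP-competitive probe, then unlabelled competitor is added and signal recorded over 1 h, in technical triplicates. Data normalized to high and low controls at each time point. IC50 is apparent after 1 h. kobs comes from a mono-exponential decay fit excluding the first point, and is refit as kobs = kinact·[I]/(KI+[I]) to give kinact, KI and kinact/KI.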
On the technique in general: In TR-FRET formats the signal depends on donor and acceptor labels being close together.

Experiment [2] deals with T1, Tyrosine-protein kinase BTK. In words: Inhibition of recombinant human N-terminal His-tagged BTK expressed in baculovirus infected in Sf9 cells incubated for 1 hr by TR-FRET assay. The procedure, abridged: as §1
For experiment [3] the target is unchanged. As to the kind of experiment: Inhibition of recombinant human N-terminal His-tagged BTK expressed in baculovirus infected in Sf9 cells assessed as inactivation constant incubated for 1 hr by TR-FRET assay. The procedure, abridged:
as §1

In experiment [4] the test system is Tyrosine-protein kinase BTK (Homo sapiens), Q06187 [C481S]. In words: Binding affinity to recombinant human BTK C481S mutant (389 to 659 residues) expressed in insect cells assessed as change in melting temperature at 50 uM incubated for 120 mins by thermal shift assay. A digest of the protocol:
(§2)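 BTK (389-659), wild-type or C481S, at 5 μM with 50 μM compound for 120 min at room temperature in 20 mM HEPES pH 8.0, 0.5 mM TCEP, 150 mM NaCl, 0.01% Tween20, 0.5% DMSO. nanoDSF with a 20–95 °C ramp at 2.5 °C/min, tryptophan 350/330 nm ratio. Tm taken from the first-derivative maximum, three technical replicates. ΔTm is Tm with compound minus apo Tm.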

The test system is the same in experiment [5]. In words: Binding affinity to BTK C481S mutant (unknown origin) by mass spectrometry analysis relative to control. On the set-up: concentration or dose not given beside the values. A digest of the protocol:
(§3)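 Wild-type or C481S BTK incubated with compound for one hour. Samples diluted to 0.1 mg/ml protein in 5% acetonitrile/0.1% formic acid, then reversed-phase C4 LC (80 °C, acetonitrile/0.1% FA gradient, UV 214 and 280 nm) coupled to positive-mode ESI-MS for intact mass. Adduct read as the mass shift versus BTK alone.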

The target of experiment [6] is T1, Tyrosine-protein kinase BTK. As to the kind of experiment: Inhibition of recombinant human N-terminal His-tagged BTK expressed in baculovirus infected in Sf9 cells assessed as ratio of inactivation constant to inhibitory constant incubated for 1 hr by TR-FRET assay. A digest of the protocol: as §1
The target of experiment [7] is Tyrosine-protein kinase BTK (Homo sapiens, UniProt Q06187, C481S). In words: Inhibition of recombinant human N-terminal His-tagged BTK C481S mutant expressed in baculovirus infected in Sf9 cells incubated for 1 hr by TR-FRET assay. A digest of the protocol: (§4)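 Proteros reporter displacement assay: enzyme pre-incubated with Cy5-labelled ATP-competitive kinase inhibitor probe, then unlabeled competitor added. Signal recorded for 1 hour and normalized at each time-point to high (enzyme + probe, no competitor) and low (enzyme, no probe, with competitor) controls. Technical triplicates.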
Sequence of Tyrosine-protein kinase BTK (Homo sapiens, UniProt Q06187, C481S) (Q06187 2-659 C481S limits assumed): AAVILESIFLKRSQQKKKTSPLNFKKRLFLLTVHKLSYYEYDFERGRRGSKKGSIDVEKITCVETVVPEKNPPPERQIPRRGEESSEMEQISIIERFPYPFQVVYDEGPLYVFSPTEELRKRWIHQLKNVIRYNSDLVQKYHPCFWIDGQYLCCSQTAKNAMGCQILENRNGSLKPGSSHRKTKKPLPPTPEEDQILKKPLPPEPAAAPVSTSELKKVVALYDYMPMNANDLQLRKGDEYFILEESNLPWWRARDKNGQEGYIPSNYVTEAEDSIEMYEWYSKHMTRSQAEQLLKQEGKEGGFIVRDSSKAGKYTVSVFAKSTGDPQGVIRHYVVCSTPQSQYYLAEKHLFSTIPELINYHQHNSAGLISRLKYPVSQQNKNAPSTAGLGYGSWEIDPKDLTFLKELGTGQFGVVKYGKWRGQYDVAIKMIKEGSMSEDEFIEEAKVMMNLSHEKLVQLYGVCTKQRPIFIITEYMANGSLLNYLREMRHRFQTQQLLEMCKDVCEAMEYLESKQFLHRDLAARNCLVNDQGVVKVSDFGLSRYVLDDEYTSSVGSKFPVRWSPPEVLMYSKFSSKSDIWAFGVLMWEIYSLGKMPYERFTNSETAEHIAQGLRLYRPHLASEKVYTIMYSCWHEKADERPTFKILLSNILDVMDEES

The target of experiment [8] is T1, Tyrosine-protein kinase BTK. As to the kind of experiment: Binding affinity to BTK (unknown origin) by mass spectrometry analysis relative to control. On the set-up: concentration or dose not given beside the values. The procedure, abridged:
as §3

The target is the same in experiment [9]. As to the kind of experiment: Binding affinity to recombinant human BTK (389 to 659 residues) expressed in insect cells assessed as change in melting temperature at 50 uM incubated for 120 mins by thermal shift assay. The procedure, abridged: as §2
Experiment [10] has the same target. In words: Inhibition of recombinant wild type human N-terminal His-tagged BTK expressed in baculovirus infected in Sf9 cells assessed as residence time incubated for 1 hr by TR-FRET assay. A digest of the protocol: as §4
The test system of experiment [11] is Tyrosine-protein kinase BTK (Homo sapiens), Q06187 [C481S]. In words: Inhibition of recombinant human N-terminal His-tagged BTK C481S mutant expressed in baculovirus infected in Sf9 cells assessed as residence time incubated for 1 hr by TR-FRET assay. The procedure, abridged: as §4
Sequence of Tyrosine-protein kinase BTK (Homo sapiens), Q06187 [C481S] (Q06187 whole entry C481S, the tested form may be a part): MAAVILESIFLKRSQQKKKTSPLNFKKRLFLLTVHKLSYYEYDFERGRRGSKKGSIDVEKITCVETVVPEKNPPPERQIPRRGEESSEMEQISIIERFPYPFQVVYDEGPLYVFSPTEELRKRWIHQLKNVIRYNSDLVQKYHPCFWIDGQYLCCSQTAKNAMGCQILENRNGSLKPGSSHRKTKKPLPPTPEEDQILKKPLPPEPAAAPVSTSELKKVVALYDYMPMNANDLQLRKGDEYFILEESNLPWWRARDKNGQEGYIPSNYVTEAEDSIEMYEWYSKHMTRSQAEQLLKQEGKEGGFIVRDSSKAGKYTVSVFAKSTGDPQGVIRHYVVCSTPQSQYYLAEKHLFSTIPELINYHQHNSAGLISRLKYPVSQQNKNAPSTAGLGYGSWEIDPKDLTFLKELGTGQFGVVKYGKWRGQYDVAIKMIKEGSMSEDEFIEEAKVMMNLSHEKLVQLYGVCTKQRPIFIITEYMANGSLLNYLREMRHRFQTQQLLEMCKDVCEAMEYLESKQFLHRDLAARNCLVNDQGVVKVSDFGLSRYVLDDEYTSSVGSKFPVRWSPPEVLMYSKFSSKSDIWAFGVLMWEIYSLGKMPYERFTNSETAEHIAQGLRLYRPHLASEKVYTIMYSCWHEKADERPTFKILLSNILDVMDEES

Structures are written as SMILES. Square brackets hold non-standard residues; d marks the D form. Peptide text beside a SMILES is read from it. * marks the point of attachment. Oic = O=C(O)[C@@H]1C[C@@H]2CCCC[C@@H]2N1; Phe(4-CN) = N#Cc1ccc(C[C@H](N)C(=O)O)cc1; Acryloyl = C=CC(=O)* Bounds are passed on as bounds.

The record followed here is ChEMBL document CHEMBL4811293, “Novel irreversible covalent BTK inhibitors discovered using DNA-encoded chemistry” (Bioorg Med Chem, 2021).

T1 sequence (Q06187 whole entry): as the sequence (Q06187 whole entry C481S, the tested form may be a part) above, with S481C counted along it

With `CNC(=O)[C@@H](Cc1ccc(C#N)cc1)NC(=O)[C@@H](NC(=O)[C@@H]1CO1)c1ccccc1`, the Ki (commonly a measure of affinity in units of concentration, obtained from inhibition or displacement) in experiment [1] worked out at 1.93 µM. Moreover, the IC50 (in general, the midpoint of a concentration-inhibition curve) in [2] was 0.0842 µM; in [7], > 59.2 µM. Moreover, in experiment [3], the Kinact is 9.41 10^-3/s. In addition, the ΔTm – broadly, the shift of the melting midpoint relative to a reference – in experiment [4] was -0.15 °C; in experiment [9], 6.36 °C. In addition, the results for the Activity in experiment [5] and in experiment [8] were 0% and 95.2%, respectively. The Ratio in [6] stood at 4880 s⁻¹ M⁻¹.

Regarding `CNC(=O)[C@H]1Cc2c([nH]c3ccccc23)CN1C(=O)C[C@@H](Cc1cccc(F)c1)NC(=O)C1CO1` (stereo partly specified), the Ki in [1] was found to be 9.27 µM. Also, the values for the half-inhibitory concentration (IC50) in experiment [2] and in experiment [7] were 0.232 µM and > 59.2 µM, respectively. Further, the Kinact in experiment [3] was 1.54 10^-2/s. Besides, the Ratio in experiment [6] was 1660 s⁻¹ M⁻¹.

Consider `C=CC(=O)N1CCC[C@H](CC(=O)N2Cc3[nH]c4ccccc4c3C[C@@H]2C(=O)NC)C1`, for which the IC50 in experiment [2] was 4.76 µM; in experiment [7], > 59.2 µM. Also, the ΔTm in experiment [4] came out at 0.1 °C; in [9], 6.55 °C. Besides, the Activity in [5] amounted to 0%; in experiment [8], 97.9%. The Ratio in experiment [6] was determined as 59.2 s⁻¹ M⁻¹.

For the molecule `CNC(=O)[C@@H](Cc1ccc(C#N)cc1)NC(=O)[C@@H](NC(=O)[C@]1(C)CO1)[C@@H](C)OC(C)(C)C`, in experiment [1], the Ki came out at 1.25 µM. The half-inhibitory concentration (IC50) in [2] was 0.0581 µM; in experiment [7] it was > 59.2 µM. Besides, the Kinact in experiment [3] is 8.22 10^-3/s. In addition, the ΔTm in [4] is 0.23 °C; in experiment [9], 4.51 °C. In addition, the Activity in [5] amounted to 0%; in [8], 92.3%. Further, the Ratio in experiment [6] came to 6580 s⁻¹ M⁻¹.

With `CNC(=O)[C@H]1Cc2c([nH]c3ccccc23)CN1C(=O)c1occc1CNc1ccc2nccnc2c1`, the concentration for half-maximal inhibition (IC50) in experiment [2] was found to be 0.00378 µM; in experiment [7], 0.00304 µM. The TIME in [10] came out at 0.15 h; in [11], 0.367 h. For the same molecule, the figures for the ΔTm in experiment [4] and in experiment [9] were 13.4 °C and 13.2 °C, respectively. Further, the Activity in [5] and in experiment [8] was 0% throughout.

In the case of `CNC(=O)[C@H]1Cc2c([nH]c3ccccc23)CN1C(=O)[C@@H](Cc1ccccc1)NC(=O)c1c[nH]c(C(N)=O)c1`, the IC50 in experiment [2] is 0.0227 µM; in [7], 0.0562 µM. Moreover, the TIME in experiment [10] worked out at 0.567 h; in experiment [11], 0.233 h.

For `C=CC(=O)N1[C@H](C(=O)N[C@@H](Cc2ccc(C#N)cc2)C(=O)NC)C[C@@H]2CCCC[C@@H]21` (Acryloyl-[Oic]-[Phe(4-CN)]-NHMe), the IC50 is 36.4 µM in experiment [2] and > 59.2 µM in [7]. For the same molecule, the Activity in [5] was 0%; in experiment [8], 94.4%.
